Source: ChEMBL document CHEMBL3593225 (Bioorg Med Chem, 2015)
Active and inactive are the calls of the source. No cut-off for these calls is given here.

Columns and labels:
[1] = molecular target: T1, 5-hydroxytryptamine receptor 1A (Homo sapiens, UniProt P08908); experiment: Agonist activity at human 5-HT1A receptor expressed in human HeLa cell membranes assessed as stimulation of [35S]GTPgammaS binding after 20 mins by liquid scintillation counting analysis; type: functional
T1 sequence (P08908 whole entry): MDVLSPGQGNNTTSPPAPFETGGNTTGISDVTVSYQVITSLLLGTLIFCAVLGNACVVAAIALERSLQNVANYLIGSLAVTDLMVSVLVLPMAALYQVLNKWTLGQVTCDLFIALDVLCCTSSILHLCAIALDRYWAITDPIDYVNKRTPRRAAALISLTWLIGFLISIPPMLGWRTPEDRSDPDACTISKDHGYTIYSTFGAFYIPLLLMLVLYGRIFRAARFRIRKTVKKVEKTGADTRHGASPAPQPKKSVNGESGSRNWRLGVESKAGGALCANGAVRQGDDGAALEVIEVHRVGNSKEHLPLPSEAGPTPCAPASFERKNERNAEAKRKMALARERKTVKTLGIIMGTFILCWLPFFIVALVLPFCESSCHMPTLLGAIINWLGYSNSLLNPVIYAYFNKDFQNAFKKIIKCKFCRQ

[2] = molecular target: T1, 5-hydroxytryptamine receptor 1A; experiment: Agonist activity at human 5-HT1A receptor expressed in CHO cells assessed as inhibition of forskolin-stimulated cAMP accumulation after 15 mins by ELISA; type: functional, cell-based
In short: (§1)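 CHO-1A cells (10^4/well) grown 24 h, then 24 h in serum-free DMEM/F-12. Compounds co-incubated with 1 μM forskolin for 15 min at 37 °C in serum-free medium with 5 μM pargyline and 2.5 mM theophylline. Lysis in 1% Triton X-100/0.1 M HCl, cAMP measured by acetylated ELISA. Sigmoidal or Gaussian bell-shaped fits.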

[3] = molecular target: T2, 5-hydroxytryptamine receptor 1A (Homo sapiens) (UniProt P08908); experiment: Agonist activity at human 5-HT1A receptor expressed in CHO cells assessed as inhibition of forskolin-stimulated cAMP accumulation after 15 mins by ELISA relative to 5-HT; type: functional, cell-based
T2 sequence (whole entry): T1 sequence (P08908 whole entry)
In short: as §1, with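 “ELISA. Forskolin alone set as 0%, 5-HT maximum as 100%.” for “ELISA.”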

[4] = molecular target: T2, 5-hydroxytryptamine receptor 1A (Homo sapiens); experiment: Agonist activity at human 5-HT1A receptor expressed in CHO cells after 90 mins by beta-arrestin-2 recruitment assay relative to 5-HT; type: cell-based
In short: (§2)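 PathHunter enzyme-complementation β-arrestin-2 recruitment in CHO-K1 cells carrying HTR1A, 10^4 cells/well, plated 24–48 h at 37 °C before use. Compounds from methanol stocks, final 0.1–100 μM, applied for 90 min at 37 °C. Detection reagents then added for 60 min at room temperature, luminescence read. Pooled from 3–4 independent experiments in duplicate, with 5-HT on every plate as reference.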

[5] = molecular target: T2, 5-hydroxytryptamine receptor 1A (Homo sapiens); experiment: Agonist activity at human 5-HT1A receptor expressed in CHO cells assessed as ERK1/2 phosphorylation at 1 uM after 5 mins by Western blot analysis relative to control; type: cell-based
In short: (§3)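 CHO-1A cells (2 × 10^5/well) grown 24 h, then 24 h serum-free. Agonists given at 1 μM in medium with 5 μM pargyline and 2.5 mM theophylline for 5 min at 37 °C. Lysates in SDS buffer with protease/phosphatase inhibitors. Phospho-ERK1/2 Western blot densitometry normalized to calnexin, untreated baseline subtracted, 5-HT set as 100%. Three experiments in triplicate, one-way ANOVA with Dunnett's test against untreated.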

[6] = molecular target: T2, 5-hydroxytryptamine receptor 1A (Homo sapiens); experiment: Ratio for agonist activity at human 5-HT1A receptor expressed in CHO cells by forskolin-stimulated cAMP accumulation assay to agonist activity at human 5-HT1A receptor expressed in CHO cells by beta-arrestin-2 recruitment assay; type: functional, cell-based
[7] = molecular target: T1, 5-hydroxytryptamine receptor 1A; experiment: Agonist activity at human 5-HT1A receptor expressed in CHO cells after 90 mins by beta-arrestin-2 recruitment assay; type: cell-based
In short: as §2, with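 “read.” for “read. Pooled from 3–4 independent experiments in duplicate, with 5-HT on every plate as reference.”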

[8] = molecular target: T2, 5-hydroxytryptamine receptor 1A (Homo sapiens); experiment: Agonist activity at human 5-HT1A receptor expressed in CHO cells assessed as ERK1/2 phosphorylation at 1 uM after 5 mins by Western blot analysis relative to 5-HT; type: cell-based; in short: as §3

Compound	Ki [1] [nM]	EC50 [2] [nM]	Emax [3] [%]	Emax [4] [%]	Activity [5]	fold change (FC) [5]	Ratio [6]	EC50 [7] [nM]	Activity [8] [%]
COc1cccc2c(CCCN3CCN(c4ccccn4)CC3)cccc12	0.38	1.26	53.6	10.7	inactive	–	–	–	–
COc1cccc(CCCCN2CCN(c3ccccn3)CC2)c1	23	–	53.4	5.9	–	–	–	–	–
NCCc1c[nH]c2ccc(O)cc12	–	–	–	–	–	6.4	–	–	–
COc1ccc2c(c1)CC(CCN1CCN(c3ccccn3)CC1)CC2 (stereo unspecified)	0.16	20.9	73.5	35.9	–	–	< 10	3.55	–
COc1cccc2c1CCCC2CCCN1CCN(c2ccccn2)CC1 (stereo unspecified)	0.48	0.776	–	–	–	–	–	–	–
CCCN(CCC)C1CCc2cccc(O)c2C1 (racemic)	–	–	–	44.5	–	–	–	–	–
COc1cccc([C@H]2CC[C@H](N3CCN(c4ccccn4)CC3)CC2)c1	0.028	0.794	69.5	27.9	–	–	< 10	0.324	30.4
COc1cccc2c1CCC/C2=C\CCN1CCN(c2ccccn2)CC1	0.31	2.95	66.9	22.8	–	–	< 10	3390	–
